Among the data in ChEMBL document CHEMBL1152834, “Synthesis and potential anticonvulsant activity of new N-3-substituted 5,5-cyclopropanespirohydantoins” (2009) are inhibition in vivo values, retold here.

Structures are written as SMILES.

Holding throughout (type): functional
Experiment [1] has as its system Mus musculus. Description: Anticonvulsant activity in mouse assessed as inhibition of maximal electroshock-induced seizures at 30 mg/kg, po. The gist of the method: (§1)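 Male Kunming mice (20 ± 2.0 g), 10 per group, given test agent orally as a suspension in 0.5% carboxymethyl cellulose–0.9% saline. After 1 h, a 25 mA shock was delivered through ear electrodes for 0.25 s. Protection was scored as abolition of the hind limb tonic extensor component. Results are given as animals protected/animals tested.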
Background: The maximal electroshock test induces tonic seizures with an electrical stimulus.

Experiment [2] concerns Mus musculus. Nature of the experiment: Anticonvulsant activity in mouse assessed as inhibition of subcutaneous pentylenetetrazole-induced seizures at 20 mg/kg, po. Summed up: (§2)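 Male Kunming mice (20 ± 2.0 g) received oral test agent suspended in 0.5% carboxymethyl cellulose–0.9% saline. Pentylenetetrazole 70 mg/kg in 0.9% saline was then injected subcutaneously in the scruff of the neck. Protection meant no threshold seizure, i.e. no single clonic spasm episode lasting at least 5 s.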

Experiment [3] deals with Mus musculus. Description: Anticonvulsant activity in mouse assessed as inhibition of maximal electroshock-induced seizures at 15 mg/kg, po. Summed up: as §1
Experiment [4] deals with Mus musculus. Nature of the experiment: Anticonvulsant activity in mouse assessed as inhibition of subcutaneous pentylenetetrazole-induced seizures at 80 mg/kg, po. The gist of the method:
as §2

Experiment [5] has as its system Mus musculus. Description: Anticonvulsant activity in mouse assessed as inhibition of subcutaneous pentylenetetrazole-induced seizures at 40 mg/kg, po. The gist of the method:
as §2

The subject of experiment [6] is Mus musculus. Description: Anticonvulsant activity in mouse assessed as inhibition of maximal electroshock-induced seizures at 7.5 mg/kg, po. The gist of the method:
as §1

The inhibition in vivo is the change of the read-out against control, counted positive when it falls. Turning to `Cc1ccc(N2C(=O)NC3(CC3(C)C)C2=O)cc1` (stereo not drawn), in the experiment with Mus musculus [1], the inhibition in vivo at 30 mg/kg was 50%.
As to `CCCCN1C(=O)NC2(CC2(C)C)C1=O` (stereo not drawn), the inhibition in vivo at 30 mg/kg in the experiment with Mus musculus [1] was 90%. In addition, the inhibition in vivo at 20 mg/kg with Mus musculus [2] was found to be 30%. Moreover, the inhibition in vivo at 15 mg/kg in the experiment on Mus musculus [3] was 50%. Besides, in the experiment with Mus musculus [4], the inhibition in vivo at 80 mg/kg was found to be 60%. Besides, in the experiment on Mus musculus [5], the inhibition in vivo at 40 mg/kg is 40%. In addition, the inhibition in vivo at 7.5 mg/kg with Mus musculus [6] came to 20%.
`CC1(C)CC12NC(=O)N(c1cc(Cl)cc(Cl)c1)C2=O` (stereo not drawn): in the experiment on Mus musculus [1], the inhibition in vivo at 30 mg/kg is 50%.
Regarding `O=C1N=C(O)NC1(c1ccccc1)c1ccccc1` [PHENYTOIN SODIUM], in the experiment on Mus musculus [1], the inhibition in vivo at 30 mg/kg stood at 90%. In addition, the inhibition in vivo at 15 mg/kg with Mus musculus [3] was 50%. Besides, the inhibition in vivo at 7.5 mg/kg with Mus musculus [6] is 20%.
On to `CCCC(CCC)C(=O)O` [VALPROATE SODIUM], for which, in the experiment on Mus musculus [2], the inhibition in vivo at 20 mg/kg worked out at 30%. In the experiment with Mus musculus [4], the inhibition in vivo at 80 mg/kg was determined as 80%. Also, the inhibition in vivo at 40 mg/kg in the experiment with Mus musculus [5] was 50%.
For `COc1ccc(N2C(=O)NC3(CC3(C)C)C2=O)cc1` (stereo not drawn), in the experiment on Mus musculus [1], the inhibition in vivo at 30 mg/kg was 60%.
As to `CC1(C)CC12NC(=O)N(c1ccc([N+](=O)[O-])cc1)C2=O` (stereo not drawn), the inhibition in vivo at 30 mg/kg with Mus musculus [1] amounted to 60%.
For the molecule `CC(C)N1C(=O)NC2(CC2(C)C)C1=O` (stereo not drawn), the inhibition in vivo at 30 mg/kg with Mus musculus [1] was 70%.
`CC1(C)CC12NC(=O)N(Cc1ccccc1)C2=O` (stereo not drawn): the inhibition in vivo at 30 mg/kg in the experiment with Mus musculus [1] came out at 70%.
For the molecule `CC1(C)CC12NC(=O)N(c1ccccc1)C2=O` (stereo not drawn), the inhibition in vivo at 30 mg/kg in the experiment on Mus musculus [1] is 80%. The inhibition in vivo at 20 mg/kg in the experiment with Mus musculus [2] came out at 20%. The inhibition in vivo at 15 mg/kg with Mus musculus [3] turned out to be 40%. The inhibition in vivo at 80 mg/kg in the experiment on Mus musculus [4] came out at 60%. In the experiment on Mus musculus [5], the inhibition in vivo at 40 mg/kg worked out at 40%. The inhibition in vivo at 7.5 mg/kg in the experiment on Mus musculus [6] came to 20%.
`CN1C(=O)NC2(CC2(C)C)C1=O` (stereo not drawn): the inhibition in vivo at 30 mg/kg in the experiment on Mus musculus [1] was found to be 90%. In the experiment with Mus musculus [2], the inhibition in vivo at 20 mg/kg came out at 20%. Further, the inhibition in vivo at 15 mg/kg in the experiment with Mus musculus [3] came to 50%. In addition, the inhibition in vivo at 80 mg/kg in the experiment with Mus musculus [4] was 60%. Moreover, the inhibition in vivo at 40 mg/kg in the experiment with Mus musculus [5] stood at 30%. Also, the inhibition in vivo at 7.5 mg/kg with Mus musculus [6] was found to be 40%.
`CC1(C)CC12NC(=O)N(c1ccc(F)cc1)C2=O` (stereo not drawn): the inhibition in vivo at 30 mg/kg in the experiment on Mus musculus [1] was 80%. Moreover, in the experiment on Mus musculus [2], the inhibition in vivo at 20 mg/kg came out at 30%. Further, the inhibition in vivo at 15 mg/kg in the experiment with Mus musculus [3] amounted to 50%. Moreover, in the experiment on Mus musculus [4], the inhibition in vivo at 80 mg/kg worked out at 70%. Further, in the experiment on Mus musculus [5], the inhibition in vivo at 40 mg/kg was determined as 50%. Further, in the experiment on Mus musculus [6], the inhibition in vivo at 7.5 mg/kg turned out to be 30%.
As for `CC1(C)CC12NC(=O)NC2=O` (stereo not drawn), in the experiment on Mus musculus [1], the inhibition in vivo at 30 mg/kg was found to be 50%.
Regarding `CCC(CO)N1C(=O)NC2(CC2(C)C)C1=O` (stereo not drawn), the inhibition in vivo at 30 mg/kg in the experiment on Mus musculus [1] worked out at 90%. In the experiment with Mus musculus [2], the inhibition in vivo at 20 mg/kg is 20%. For the same molecule, the inhibition in vivo at 15 mg/kg with Mus musculus [3] came out at 50%. In addition, the inhibition in vivo at 80 mg/kg in the experiment on Mus musculus [4] is 70%. In addition, the inhibition in vivo at 40 mg/kg with Mus musculus [5] is 40%. For the same molecule, the inhibition in vivo at 7.5 mg/kg in the experiment with Mus musculus [6] came out at 30%.
